# Measured values pooled from the literature.
# Organism: Plasmodium falciparum
# Read-out: parasite growth
# Method: SYBR Green
SMILES,strain,concentration,time,notes,measurement,result
C[C@@H]1CC[C@H]2[C@@H](C)C(=O)O[C@@H]3O[C@@]4(C)CC[C@@H]1[C@]32OO4,DD2,,,"drug-resistant strain, blood stage",IC50,76 nM
Cn1cc2c3c1C(=O)C(N)=CC3=NCC2,W2,,,blood stage,IC50,5770 nM
COc1ccc(C2CC3=C(C(=O)O2)C(c2ccccc2Cl)C(C(=O)OC(C)(C)C)=C(C)N3)cc1OC (mixture of isomers),3D7,,72 h,blood stage,EC50,> 13000 nM
CCOCC(=O)N1CCC[C@H](C(=O)NCc2nc(-c3ccc(C#N)cc3)cs2)C1,DD2,,,blood stage,EC50,6.2 nM
O[C@@H](CNCCN1CCN(C(c2ccccc2)c2ccccc2)CC1)c1cc(Cl)cc2c1-c1ccc(Cl)cc1C2,W2,,48 h,"drug-resistant strain, blood stage",IC50,13 nM
Cn1cc2c3c1C(=O)C(N)=CC3=[N+](C)CC2,3D7,,,blood stage,IC50,1140 nM
CCCCCCCNC[C@@H](O)c1cc(Cl)cc2c1-c1ccc(Cl)cc1C2,W2,,48 h,"drug-resistant strain, blood stage",IC50,4.7 nM
COCC(=O)N1CCC[C@H](C(=O)NCc2nc(-c3ccc(C#N)cc3)cs2)C1,DD2,,,blood stage,EC50,18 nM
O=Cc1cn(Cc2cn(-c3ccnc4cc(Cl)ccc34)nn2)c2ccccc12,3D7,5 µM,,blood stage,inhibition,-4.99%
CCN(CC)CCCC(C)Nc1ccnc2cc(Cl)ccc12 (stereo not shown),DD2,,96 h,"drug-resistant strain, blood stage",IC50,75 nM
O[C@H](CN[C@@H](COCC1CC1)Cc1ccccc1)c1cc(Cl)cc2c1-c1ccc(Cl)cc1C2,W2,,48 h,"drug-resistant strain, blood stage",IC50,5.4 nM
C[N+]1=C2C=C(NCCc3ccc(O)cc3)C(=O)c3[nH]cc(c32)CC1,DD2,,,blood stage,IC50,28.3 nM
CCCCCNC[C@@H](O)c1cc(Cl)cc2c1-c1ccc(Cl)cc1C2,W2,,48 h,"drug-resistant strain, blood stage",IC50,8.6 nM
COCC(=O)N1CCC[C@H](C(=O)NCc2nc(-c3ccccc3)cs2)C1,DD2,,72 h,blood stage,EC50,69 nM
C[N+]1=C2C=C(N/C=C/c3ccc(O)cc3)C(=O)c3[nH]cc(c32)CC1,DD2,,,blood stage,IC50,498 nM
CCCCCCNC[C@@H](O)c1cc(Cl)cc2c1-c1ccc(Cl)cc1C2,W2,,48 h,"drug-resistant strain, blood stage",IC50,6.5 nM
CCN(CC)CCCC(C)Nc1ccnc2cc(Cl)ccc12 (stereo not shown),DD2,,,"drug-resistant strain, blood stage",IC50,848 nM
C[C@@H]1CC[C@H]2[C@@H](C)C(=O)O[C@@H]3O[C@@]4(C)CC[C@@H]1[C@]32OO4,,,72 h,,EC50,14 nM
C[N+]1=C2C=C(N)C(=O)c3[nH]cc(c32)CC1,W2,,,blood stage,IC50,681 nM
O[C@@H](CNCCCC(F)(F)F)c1cc(Cl)cc2c1-c1ccc(Cl)cc1C2,W2,,48 h,"drug-resistant strain, blood stage",IC50,3.8 nM
O=C1c2[nH]cc3c2C(=NCC3)c2c(-c3ccc(O)cc3)c[nH]c21,3D7,,,blood stage,IC50,2090 nM
Cc1cc(Nc2ccc(S(F)(F)(F)(F)F)cc2)n2nc(C(C)(F)F)nc2n1,DD2,,,blood stage,EC50,8.5 nM
